Laboratory results from ChEMBL document CHEMBL1138360, “Hypoxia-selective 3-alkyl 1,2,4-benzotriazine 1,4-dioxides: the influence of hydrogen bond donors on extravascular transport and antitumor activity” (J Med Chem, 2007).

Tests used:
HT-29 [1] = test: Cytotoxicity against HT29 cells under hypoxic condition after 4 hrs; type: functional, cell-based; settings: Homo sapiens, HT-29, 4 h
Summary of the method: (§1)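 HT29 or SiHa cells exposed to drug for 4 h in 96-well plates under anoxia (H2/Pd anaerobic chamber). IC50 determined.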

HT-29 [2] = test: Ratio of IC50 for HT29 cells in aerobic condition to IC50 for HT29 cells in hypoxic condition after 4 hrs; type: functional, Homo sapiens
Summary of the method: (§2)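 Aerobic and anoxic (H2/Pd chamber) IC50s measured in the same experiment after 4 h exposure, HT29 or SiHa cells. Ratio computed as aerobic IC50/anoxic IC50.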

SiHa [3] = test: Cytotoxicity against SiHa cells under hypoxic condition after 4 hrs; type: functional, cell-based; settings: Homo sapiens; summary of the method: as §1
SiHa [4] = test: Ratio of IC50 for SiHa cells in aerobic condition to IC50 for SiHa cells in hypoxic condition after 4 hrs; type: functional, Homo sapiens; summary of the method: as §2
HT-29 [5] = test: Diffusion coefficient, D in aerobic HT29 multicellular layers; type: ADME, cell-based; settings: human
Summary of the method: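 Drug flux measured through HT29 multicellular layers on Teflon support membranes under 95% O2 at 37 °C, 50 µM initial donor concentration. Donor and receiver levels fitted with a diffusion model. Layer thickness estimated from flux of internal standard urea.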

HT-29 [6] = test: Drug penetration in anoxic HT29 cells assessed as penetration half distance; type: ADME, cell-based; settings: human
HT-29 [7] = test: Cell viability in anoxic HT29 cells assessed as drug level providing 10% surviving fraction by clonogenic assay; type: cell-based; settings: human
[8] = Solubility in culture medium in presence of 5% fetal calf serum; type: physicochemical; settings: culture medium with 5% fetal calf serum
Summary of the method: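 Solubility determined at 22 °C in culture medium containing 5% fetal calf serum.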

Row | Structure (SMILES) | IC50 (HT-29 [1]) [µM] | Ratio IC50 (HT-29 [2]) | IC50 (SiHa [3]) [µM] | Ratio IC50 (SiHa [4]) | D (HT-29 [5]) | Penetration half distance (HT-29 [6]) [µm] | Activity (HT-29 [7]) [µM·h] | solubility [8] [mM]
1 | [O-][n+]1nc(CCO)[n+]([O-])c2ccccc21 | 3.7 | 153 | 1.7 | 526 | 4.41 10^-7cm2/sec | 34 | 18.1 | 
2 | CCc1n[n+]([O-])c2ccc(OCCOC)cc2[n+]1[O-] | 17.9 | 120 | 14.2 | 70 |  | 34 | 213.2 | 
3 | CCc1n[n+]([O-])c2ccc(OCCCN3CCOCC3)cc2[n+]1[O-].Cl |  |  |  |  |  |  |  | > 47
4 | Cc1ccc2c(c1)[n+]([O-])c(CCO)n[n+]2[O-] | 4.3 | 82 | 1.2 | 208 |  | 34 | 22.2 | 
5 | Cc1n[n+]([O-])c2ccccc2[n+]1[O-] | 4.1 | 67 | 3 | 57 | 19.15 10^-7cm2/sec | 34 | 25.3 | 
6 | CCc1n[n+]([O-])c2ccc(OCCCO)cc2[n+]1[O-] | 17 | 54 | 8.6 | 105 |  | 34 | 108.9 | 
7 | CCc1n[n+]([O-])c2ccc(C)cc2[n+]1[O-].Cl |  |  |  |  |  |  |  | 4
8 | CCc1n[n+]([O-])c2ccc(C)cc2[n+]1[O-] | 11.4 | 63 | 3.6 | 214 |  | 34 | 52.4 | 
9 | COCCc1n[n+]([O-])c2ccc(C)cc2[n+]1[O-].Cl |  |  |  |  |  |  |  | 3
10 | COCCc1n[n+]([O-])c2ccc(C)cc2[n+]1[O-] | 6.6 | 63 | 1.9 | 150 | 17.34 10^-7cm2/sec | 34 | 57.9 | 
11 | CCc1n[n+]([O-])c2ccccc2[n+]1[O-].Cl |  |  |  |  |  |  |  | 15
12 | COCCCc1n[n+]([O-])c2ccccc2[n+]1[O-] | 6.9 | 86 | 2.4 | 272 | 21.3 10^-7cm2/sec | 34 | 26.7 | 
13 | CN(C)CCCc1n[n+]([O-])c2ccccc2[n+]1[O-].Cl |  |  |  |  |  |  |  | 51
14 | Cl.[O-][n+]1nc(CCCN2CCCCC2)[n+]([O-])c2ccccc21 |  |  |  |  |  |  |  | 43
15 | COc1n[n+]([O-])c2ccccc2[n+]1[O-].Cl |  |  |  |  |  |  |  | 23
16 | Cl.[O-][n+]1nc(-c2ccccc2)[n+]([O-])c2ccccc21 |  |  |  |  |  |  |  | 0.3
17 | CCc1n[n+]([O-])c2cc(OCCCO)ccc2[n+]1[O-] | 6.9 | 146 | 2.7 | 161 |  | 34 | 31.6 | 
18 | [O-][n+]1nc(-c2ccccc2)[n+]([O-])c2ccccc21 | 4.4 | 2 | 2.2 | 1 |  | 34 |  | 
19 | Cl.[O-][n+]1nc(CCCN2CCOCC2)[n+]([O-])c2ccccc21 |  |  |  |  |  |  |  | > 46
20 | CCc1n[n+]([O-])c2ccc(OCCN(C)C)cc2[n+]1[O-].Cl |  |  |  |  |  |  |  | > 49
21 | CCc1n[n+]([O-])c2cc(OCCN(C)C)ccc2[n+]1[O-] | 0.7 | 105 | 0.5 | 128 |  | 34 | 1.8 | 
22 | CCc1n[n+]([O-])c2ccc(OCCO)cc2[n+]1[O-].Cl |  |  |  |  |  |  |  | 21
23 | CCc1n[n+]([O-])c2cc(OCCCO)ccc2[n+]1[O-].Cl |  |  |  |  |  |  |  | 17

Row | Structure (SMILES) | IC50 (HT-29 [1]) [µM] | Ratio IC50 (HT-29 [2]) | IC50 (SiHa [3]) [µM] | Ratio IC50 (SiHa [4]) | D (HT-29 [5]) | Penetration half distance (HT-29 [6]) [µm] | Activity (HT-29 [7]) [µM·h] | solubility [8] [mM]
24 | CCc1n[n+]([O-])c2ccc(OCCOC)cc2[n+]1[O-].Cl |  |  |  |  |  |  |  | 3
25 | CN(C)CCCc1n[n+]([O-])c2ccccc2[n+]1[O-] | 0.39 | 71 | 0.2 | 58 |  | 34 | 2.1 | 
26 | COc1n[n+]([O-])c2ccccc2[n+]1[O-] | 3.1 | 1 | 1.1 | 4 |  | 34 |  | 
27 | COCCCc1n[n+]([O-])c2ccccc2[n+]1[O-].Cl |  |  |  |  |  |  |  | 21
28 | CCc1n[n+]([O-])c2cc(OCCN(C)C)ccc2[n+]1[O-].Cl |  |  |  |  |  |  |  | > 51
29 | CCc1n[n+]([O-])c2ccc(OCCN3CCCCC3)cc2[n+]1[O-].Cl |  |  |  |  |  |  |  | > 48
30 | CCc1n[n+]([O-])c2ccc(OCCCO)cc2[n+]1[O-].Cl |  |  |  |  |  |  |  | 10
31 | Cl.[O-][n+]1nc(CCO)[n+]([O-])c2ccccc21 |  |  |  |  |  |  |  | 34
32 | CCc1n[n+]([O-])c2ccc(OC)cc2[n+]1[O-].Cl |  |  |  |  |  |  |  | 3
33 | Cc1n[n+]([O-])c2ccccc2[n+]1[O-].Cl |  |  |  |  |  |  |  | 28
34 | CCc1n[n+]([O-])c2cc(OCCCN3CCOCC3)ccc2[n+]1[O-].Cl |  |  |  |  |  |  |  | > 48
35 | [O-][n+]1nc(CCCN2CCOCC2)[n+]([O-])c2ccccc21 | 2.2 | 91 | 1 | 132 | 7.47 10^-7cm2/sec | 34 | 3.2 | 
36 | Cc1ccc2c(c1)[n+]([O-])c(CCO)n[n+]2[O-].Cl |  |  |  |  |  |  |  | 7
37 | COCCc1n[n+]([O-])c2ccccc2[n+]1[O-].Cl |  |  |  |  |  |  |  | > 21
38 | CCc1n[n+]([O-])c2ccc(OCCO)cc2[n+]1[O-] | 14.4 | 54 | 7.9 | 203 |  | 34 | 97.3 | 
39 | CCc1n[n+]([O-])c2cc(OCCOC)ccc2[n+]1[O-].Cl |  |  |  |  |  |  |  | 2
40 | [O-][n+]1nc(CCCN2CCCCC2)[n+]([O-])c2ccccc21 | 1 | 36 | 0.6 | 55 | 6.5 10^-7cm2/sec | 34 | 1.5 | 
41 | Cl.[O-][n+]1nc(CCCO)[n+]([O-])c2ccccc21 |  |  |  |  |  |  |  | 50
42 | Cl.[O-][n+]1nc(CCN2CCOCC2)[n+]([O-])c2ccccc21 |  |  |  |  |  |  |  | 42
43 | [O-][n+]1nc(CCN2CCOCC2)[n+]([O-])c2ccccc21 | 3.8 | 107 | 2.2 | 225 |  | 34 | 10 | 
44 | [O-][n+]1nc(CCCO)[n+]([O-])c2ccccc21 | 3.7 | 110 | 3.1 | 85 | 4.94 10^-7cm2/sec | 34 | 30.2 | 
45 | CCc1n[n+]([O-])c2cc(OCCOC)ccc2[n+]1[O-] | 4.7 | 69 | 1.8 | 116 |  | 34 | 40.7 | 
